Assay type in all cases: cell-based
In assay [1] the target is Nicotinic acetylcholine receptor alpha6/alpha3/beta4 (Rattus norvegicus) (UniProt P04757+P12392+P43143). Put plainly: Antagonist activity at rat alpha6/alpha3beta4 nAChR nACHR expressed in Xenopus laevis oocytes assessed as inhibition of acetyl choline-induced membrane currents at 10 uM pre-incubated for 5 mins prior to acetyl choline pulse at -70 mV potential by two-electrode voltage clamp assay. On the technique in general: Two-electrode voltage clamp is typically applied to oocytes expressing channels or transporters.

Assay [2] deals with Neuronal acetylcholine receptor; alpha3/beta4 (Rattus norvegicus) (UniProt P04757+P12392). Put plainly: Antagonist activity at rat alpha3beta4 nACHR expressed in Xenopus laevis oocytes assessed as inhibition of acetyl choline-induced membrane currents at 10 uM pre-incubated for 5 mins prior to acetyl choline pulse at -70 mV potential by two-electrode voltage clamp assay.
Assay [3] addresses Nicotinic acetylcholine receptor alpha6/alpha3/beta4 (Rattus norvegicus, UniProt P04757+P12392+P43143). Put plainly: Antagonist activity at rat alpha6/alpha3beta4 nAChR nACHR expressed in Xenopus laevis oocytes assessed as inhibition of acetyl choline-induced membrane currents pre-incubated for 5 mins prior to acetyl choline pulse at -70 mV potential by two-electrode voltage clamp assay. The essentials: (§1)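 Rat subunit cRNAs (equimolar, ≥10 ng each) were expressed in oocytes held at 17 °C in ND96 and clamped at -70 mV 2-5 days after injection. Perfusate was ND96 with 0.1 mg/mL BSA and 1 µM atropine. After 5 min toxin exposure, 100 µM ACh was applied for 1 s/min. % response was fitted to a Hill equation for IC50 and nH, at room temperature, n=3-6.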

Assay [4] has as its target Neuronal acetylcholine receptor; alpha3/beta4 (Rattus norvegicus, UniProt P04757+P12392). Kind of assay: Antagonist activity at rat alpha3beta4 nACHR expressed in Xenopus laevis oocytes assessed as inhibition of acetyl choline-induced membrane currents pre-incubated for 5 mins prior to acetyl choline pulse at -70 mV potential by two-electrode voltage clamp assay. The essentials:
as §1

The target in assay [5] is Neuronal acetylcholine receptor subunit alpha-7 (Rattus norvegicus, UniProt Q05941). Kind of assay: Antagonist activity at rat alpha7 nACHR expressed in Xenopus laevis oocytes assessed as inhibition of acetyl choline-induced membrane currents pre-incubated for 5 mins prior to acetyl choline pulse at -70 mV potential by two-electrode voltage clamp assay.
Sequence of Neuronal acetylcholine receptor subunit alpha-7 (Q05941 whole entry): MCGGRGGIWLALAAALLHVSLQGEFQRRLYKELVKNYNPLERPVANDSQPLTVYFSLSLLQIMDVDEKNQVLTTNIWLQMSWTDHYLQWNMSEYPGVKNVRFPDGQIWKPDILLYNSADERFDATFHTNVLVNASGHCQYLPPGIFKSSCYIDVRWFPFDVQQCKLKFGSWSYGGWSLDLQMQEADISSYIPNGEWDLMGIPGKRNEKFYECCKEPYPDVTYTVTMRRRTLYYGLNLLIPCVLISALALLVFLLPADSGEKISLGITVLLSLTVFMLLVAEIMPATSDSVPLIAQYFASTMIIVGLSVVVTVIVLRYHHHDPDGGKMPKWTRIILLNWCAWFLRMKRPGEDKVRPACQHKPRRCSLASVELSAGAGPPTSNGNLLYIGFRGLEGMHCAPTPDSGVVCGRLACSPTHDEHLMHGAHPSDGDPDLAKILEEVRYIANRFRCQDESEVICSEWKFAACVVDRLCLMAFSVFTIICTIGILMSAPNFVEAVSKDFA
The target of assay [6] is Nicotinic acetylcholine receptor alpha9/alpha10 (Rattus norvegicus, UniProt P43144+Q9JLB5). Kind of assay: Antagonist activity at rat alpha9alpha10 nACHR expressed in Xenopus laevis oocytes assessed as inhibition of acetyl choline-induced membrane currents pre-incubated for 5 mins prior to acetyl choline pulse at -70 mV potential by two-electrode voltage clamp assay.
Sequence of Nicotinic acetylcholine receptor alpha9/alpha10 (P43144 whole entry): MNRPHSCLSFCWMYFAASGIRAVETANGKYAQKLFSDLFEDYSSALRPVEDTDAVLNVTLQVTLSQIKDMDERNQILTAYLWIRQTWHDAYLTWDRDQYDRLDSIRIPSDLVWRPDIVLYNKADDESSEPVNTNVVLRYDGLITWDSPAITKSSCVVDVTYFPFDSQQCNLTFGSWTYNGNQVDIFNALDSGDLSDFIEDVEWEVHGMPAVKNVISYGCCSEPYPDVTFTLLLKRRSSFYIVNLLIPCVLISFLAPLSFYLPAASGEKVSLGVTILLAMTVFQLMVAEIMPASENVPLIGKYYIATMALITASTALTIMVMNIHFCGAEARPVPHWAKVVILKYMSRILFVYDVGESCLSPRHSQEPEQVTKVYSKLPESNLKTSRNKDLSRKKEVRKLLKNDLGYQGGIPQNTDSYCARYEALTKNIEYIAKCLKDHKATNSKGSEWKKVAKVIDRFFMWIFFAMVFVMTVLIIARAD
Sequence of Nicotinic acetylcholine receptor alpha9/alpha10 (Q9JLB5 whole entry): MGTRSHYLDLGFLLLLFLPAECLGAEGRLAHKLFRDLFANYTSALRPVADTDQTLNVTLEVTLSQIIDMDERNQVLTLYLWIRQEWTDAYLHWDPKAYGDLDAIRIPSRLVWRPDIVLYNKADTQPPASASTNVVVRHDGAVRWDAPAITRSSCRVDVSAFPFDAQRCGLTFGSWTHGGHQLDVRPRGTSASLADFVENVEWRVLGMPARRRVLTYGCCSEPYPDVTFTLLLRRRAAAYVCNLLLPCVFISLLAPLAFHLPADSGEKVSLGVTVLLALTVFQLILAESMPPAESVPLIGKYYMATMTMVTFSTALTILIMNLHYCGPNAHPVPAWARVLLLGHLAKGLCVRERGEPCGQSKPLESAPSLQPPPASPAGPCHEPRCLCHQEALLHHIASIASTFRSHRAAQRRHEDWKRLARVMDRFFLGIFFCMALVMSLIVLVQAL

Where a SMILES comes first, the peptide text is derived from it. Bridges are numbered along the chain shown (N, C = ends).

Sequence of Neuronal acetylcholine receptor; alpha3/beta4 (P04757 whole entry): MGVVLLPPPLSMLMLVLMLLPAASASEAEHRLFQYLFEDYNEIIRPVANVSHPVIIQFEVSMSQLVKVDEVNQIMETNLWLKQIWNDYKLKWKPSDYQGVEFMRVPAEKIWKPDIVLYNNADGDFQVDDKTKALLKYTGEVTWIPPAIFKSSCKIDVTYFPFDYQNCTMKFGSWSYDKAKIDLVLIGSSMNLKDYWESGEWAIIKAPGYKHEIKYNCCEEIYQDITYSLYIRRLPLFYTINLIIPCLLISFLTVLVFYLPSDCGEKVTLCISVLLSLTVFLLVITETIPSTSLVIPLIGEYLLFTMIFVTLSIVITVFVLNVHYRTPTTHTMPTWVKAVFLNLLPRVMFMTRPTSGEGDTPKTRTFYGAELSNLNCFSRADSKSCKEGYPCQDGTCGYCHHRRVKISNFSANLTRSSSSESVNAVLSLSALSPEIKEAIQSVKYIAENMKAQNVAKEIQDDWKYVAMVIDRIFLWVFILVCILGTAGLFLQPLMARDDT
Sequence of Neuronal acetylcholine receptor; alpha3/beta4 (P12392 whole entry): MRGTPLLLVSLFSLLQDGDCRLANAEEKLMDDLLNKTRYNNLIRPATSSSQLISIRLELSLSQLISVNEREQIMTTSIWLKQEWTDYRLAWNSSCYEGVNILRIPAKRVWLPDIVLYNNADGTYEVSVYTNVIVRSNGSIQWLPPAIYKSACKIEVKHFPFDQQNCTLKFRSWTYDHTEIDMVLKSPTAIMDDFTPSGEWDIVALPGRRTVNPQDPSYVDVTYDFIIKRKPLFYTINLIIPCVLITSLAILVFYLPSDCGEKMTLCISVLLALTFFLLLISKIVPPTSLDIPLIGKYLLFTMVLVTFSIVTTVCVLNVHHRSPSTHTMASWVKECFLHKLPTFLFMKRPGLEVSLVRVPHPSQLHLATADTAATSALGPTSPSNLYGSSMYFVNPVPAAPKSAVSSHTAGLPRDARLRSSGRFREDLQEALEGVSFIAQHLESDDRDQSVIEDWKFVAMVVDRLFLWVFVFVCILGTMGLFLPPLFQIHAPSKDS
Sequence of Nicotinic acetylcholine receptor alpha6/alpha3/beta4 (P04757 whole entry): as the sequence (P04757 whole entry) above
Sequence of Nicotinic acetylcholine receptor alpha6/alpha3/beta4 (P12392 whole entry): as the sequence (P12392 whole entry) above
Sequence of Nicotinic acetylcholine receptor alpha6/alpha3/beta4 (P43143 whole entry): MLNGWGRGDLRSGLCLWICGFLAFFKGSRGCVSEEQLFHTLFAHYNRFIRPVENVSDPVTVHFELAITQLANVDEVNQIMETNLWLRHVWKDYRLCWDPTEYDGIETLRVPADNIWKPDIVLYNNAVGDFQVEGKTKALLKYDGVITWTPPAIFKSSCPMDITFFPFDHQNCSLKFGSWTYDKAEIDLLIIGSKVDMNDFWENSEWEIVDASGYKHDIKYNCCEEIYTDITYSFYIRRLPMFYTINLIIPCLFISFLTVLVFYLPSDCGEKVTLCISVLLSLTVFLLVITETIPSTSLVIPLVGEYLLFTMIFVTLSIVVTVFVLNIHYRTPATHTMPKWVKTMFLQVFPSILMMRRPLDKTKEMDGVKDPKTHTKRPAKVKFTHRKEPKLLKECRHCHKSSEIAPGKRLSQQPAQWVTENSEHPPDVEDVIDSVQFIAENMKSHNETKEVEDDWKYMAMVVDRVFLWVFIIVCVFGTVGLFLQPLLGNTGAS

The inhibition is how much of the control response was suppressed. Turning to `CC[C@H](C)[C@@H]1NC(=O)[C@@H]2CCCN2C(=O)[C@H](CO)NC(=O)[C@H](CCSC)NC(=O)[C@H](C)NC(=O)[C@H](CC(=O)O)NC(=O)[C@@H]2CSSC[C@H](NC(=O)CN)C(=O)N[C@@H](CSSC[C@@H](C(N)=O)NC1=O)C(=O)N[C@@H](CO)C(=O)N[C@@H](Cc1cnc[nH]1)C(=O)N1CCC[C@H]1C(=O)N[C@@H](C(C)C)C(=O)N2`, the inhibition in assay [1] was under 50%.
Turning to `CC[C@H](C)[C@@H]1NC(=O)[C@@H]2CCCN2C(=O)[C@H](CO)NC(=O)[C@H](CCSC)NC(=O)[C@H](C)NC(=O)[C@H](CC(=O)O)NC(=O)[C@@H]2CSSC[C@H](NC(=O)CN)C(=O)N[C@@H](CSSC[C@@H](C(N)=O)NC1=O)C(=O)N[C@@H](CO)C(=O)N[C@@H](Cc1cnc[nH]1)C(=O)N1CCC[C@H]1C(=O)N[C@H](C(C)C)C(=O)N2`, the inhibition in assay [2] and in assay [1] was under 50% each time.
For the compound `CC[C@H](C)[C@@H]1NC(=O)[C@@H]2CCCN2C(=O)[C@H](CO)NC(=O)[C@H](CCSC)NC(=O)[C@H](C)NC(=O)[C@H](CCC(=O)O)NC(=O)[C@@H]2CSSC[C@H](NC(=O)CN)C(=O)N[C@@H](CSSC[C@@H](C(N)=O)NC1=O)C(=O)N[C@@H](CO)C(=O)N[C@@H](Cc1cnc[nH]1)C(=O)N1CCC[C@H]1C(=O)N[C@@H](C(C)C)C(=O)N2` (H-GCCSHPVCEAMSPIC-NH2; disulfide 2-8, 3-15), the inhibition in assay [1] is under 50%.
By IC50 is commonly meant the point on the concentration scale where inhibition reaches its midpoint. In the case of `CC[C@H](C)[C@@H]1NC(=O)[C@@H]2CCCN2C(=O)[C@H](CO)NC(=O)[C@H](CCSC)NC(=O)[C@H](C)NC(=O)[C@H](Cc2ccccc2)NC(=O)[C@@H]2CSSC[C@H](NC(=O)CN)C(=O)N[C@@H](CSSC[C@@H](C(N)=O)NC1=O)C(=O)N[C@@H](CO)C(=O)N[C@@H](Cc1cnc[nH]1)C(=O)N1CCC[C@H]1C(=O)N[C@@H](C(C)C)C(=O)N2` (H-GCCSHPVCFAMSPIC-NH2; disulfide 2-8, 3-15), the IC50 in assay [3] was determined as 10 nM; in assay [4], 11 nM.
Consider `CC[C@H](C)[C@@H]1NC(=O)[C@@H]2CCCN2C(=O)[C@H](CO)NC(=O)[C@H](CCSC)NC(=O)[C@H](C)NC(=O)[C@H](Cc2cnc[nH]2)NC(=O)[C@@H]2CSSC[C@H](NC(=O)CN)C(=O)N[C@@H](CSSC[C@@H](C(N)=O)NC1=O)C(=O)N[C@@H](CO)C(=O)N[C@@H](Cc1cnc[nH]1)C(=O)N1CCC[C@H]1C(=O)N[C@@H](C(C)C)C(=O)N2` (H-GCCSHPVCHAMSPIC-NH2; disulfide 2-8, 3-15), for which the IC50 in assay [3] came to 19 nM; in assay [4], 2 nM.
As to `CC[C@H](C)[C@@H]1NC(=O)[C@@H]2CCCN2C(=O)[C@H](CO)NC(=O)[C@H](CCSC)NC(=O)[C@H](C)NC(=O)[C@H](CCCCN)NC(=O)[C@@H]2CSSC[C@H](NC(=O)CN)C(=O)N[C@@H](CSSC[C@@H](C(N)=O)NC1=O)C(=O)N[C@@H](CO)C(=O)N[C@@H](Cc1cnc[nH]1)C(=O)N1CCC[C@H]1C(=O)N[C@@H](C(C)C)C(=O)N2` (H-GCCSHPVCKAMSPIC-NH2; disulfide 2-8, 3-15), the concentration for half-maximal inhibition (IC50) in assay [5] and in assay [6] was over 10000 nM each time.

The record behind these values is ChEMBL document CHEMBL4196223 (J Med Chem, 2018).
